TRPC4 PAM – allosteric potentiators of mouse TRPC4 channel; Q9QUQ5; HEK293 TRPC4beta/mu-opioid, DAMGO EC20, Fluo-4 Ca2+ flux; stronger effect = higher value; B-score at 10 µM; 310,000 tested, 0.42% active;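 active = B-score of calcium response area above 5 SD of library B-scores, with initial fluorescence ratio within 5 SD of library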
TRPC6 inh – blocks the mouse TRPC6 cation channel; Q61143; HEK293-TRPC6, membrane potential dye, ACh-evoked depolarization; stronger effect = lower value; B-score at 10 µM; 310,000 tested, 1.1% active; AID 2553;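 active = B-score under library mean minus 3 SD, initial fluorescence not abnormally high, positive integrated signal ratio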;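 note: B-score derived from integrated fluorescence ratio over the kinetic read; more negative B-score means stronger inhibition of depolarization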
TRPC4 agonist – opens the mouse TRPC4 cation channel; HEK293 TRPC4beta/mu-opioid, Fluo4 calcium fluorescence; stronger effect = higher value; B-score at 10 µM; 310,000 tested, 0.49% active; AID 2237;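 active = B-score above 5 SD of library B-scores, and initial fluorescence ratio not above library mean plus 5 SD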;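 note: positive B-score marks a calcium rise read as TRPC4 activation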
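Assay system: HEK293 stable line with TRPC4beta plus mu-opioid receptor. Times: dye 45 min RT, read 110 s. Measured by: kinetic Fluo4 calcium fluorescence. Measure: B score of integrated ratio. Controls: assay buffer as low control, maximal DAMGO as high control.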
TRPC4 inh – blocks the mouse TRPC4 cation channel; 300,000 tested, 0.39% active; B-score at 10 µM; Q9QUQ5; HEK293 TRPC4beta/mu-opioid, DAMGO-evoked Fluo4 calcium flux; stronger effect = lower value; AID 2247;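 active = B-score over 3 SD under the library average, no early fluorescence shift, positive overall ratio signal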
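Assay system: HEK293 cells with stable TRPC4beta plus mu-opioid receptor expression; Probe or stimulus: DAMGO in two steps, submaximal then maximal; Dosing: single-point compound dosing; Measured by: Fluo4 calcium-dye fluorescence, kinetic read; Read-out basis: B score from integrated Fluo4 fluorescence ratio.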
TRPC6 act – mouse TRPC6 channel activation; HEK293-TRPC6 membrane potential dye fluorescence; stronger effect = higher value; 310,000 tested, 0.13% active; B-score at 10 µM;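 active = B-score of the integrated fluorescence ratio above library mean plus 3 SD, and starting fluorescence ratio within library mean plus 5 SD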;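 note: higher score means more depolarization so channel activation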
TRPC4 spec 2 – second check of whether TRPC6 inhibitors also affect mouse TRPC4. AID 2776. shares compounds with TRPC6 inh. 920 tested, 42% active. inhibition, % at 10 µM. HEK293 TRPC4/MOR, membrane potential dye fluorescence; channel activated by saturating DAMGO dose;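 active = compounds whose fluorescence signal differed from control wells by over 3 SD, either direction, in both duplicate plates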
TRPC4 spec – mouse TRPC4 off-target activity of TRPC6 inhibitors; activity change, negative = inhibition, % at 10 µM; shares compounds with TRPC6 inh; 920 tested, 61% active; HEK293 TRPC4/mu-opioid, membrane potential fluorescence;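 active = rise or fall in signal beyond 3 SD of buffer-only wells in both replicate plates, either sign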;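 note: integrated kinetic ratio of fluorescence range over baseline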
HEK293 MPD ctr 2-1 – second counter-screen for TRPC6 inhibitors: parental HEK293 cells; signal change vs control, % at 10 µM; AID 2779; shares compounds with TRPC6 inh; parental HEK293 membrane potential dye fluorescence; maximal acetylcholine challenge after compound addition; 920 tested, 31% active;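 active = membrane potential signal moving either way by over 3 SD of the maximum-effect control, in both duplicate plates, meaning non-specific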
HEK293 MPD ctr-1 – counter-screen for TRPC6 inhibitors: effect in parental HEK293 cells | AID 2780 | shares compounds with TRPC6 inh | parental HEK293 membrane potential dye fluorescence | membrane potential signal change, % at 10 µM | 920 tested, 60% active;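 active = membrane potential signal shifting up or down by more than 3 SD of buffer-only wells, on both duplicate plates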
HEK293 MPD ctr-2 – checks TRPC6 modulator effects in parental HEK293 cells | membrane potential dye fluorescence | membrane potential signal change, % at 10 µM | 2,400 tested, 51% active | shares compounds with TRPC6 inh;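 active = membrane potential signal moves up or down beyond 5 SD from buffer-only wells, on both duplicate plates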
HEK293 MPD ctr 2-2 – parental HEK293 nonspecific activity of TRPC6 modulators, second screen | 2,400 tested, 14% active | AID 488926 | inhibition, % at 10 µM | membrane potential dye fluorescence; after compound, maximal acetylcholine stimulation | shares compounds with TRPC6 inh;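 active = membrane potential signal drops by more than 5 SD from the mean control signal, in both duplicate plates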
TRPC4 ctr mod – selectivity of TRPC6 modulators against mouse TRPC4. shares compounds with TRPC6 inh. HEK293 TRPC4/mu-opioid, membrane potential fluorescence. percent change from control (negative = decrease, positive = increase), % at 10 µM. 2,400 tested, 69% active;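 active = membrane potential signal moved up or down beyond 5 SD of buffer control wells, in both duplicate plates, actives on both sides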
TRPC4 ctr inh 2 – mouse TRPC4 off-target activity of TRPC6 modulators, second screen; shares compounds with TRPC6 inh; 2,400 tested, 55% active; HEK293 TRPC4/mu-opioid, membrane potential dye fluorescence; stimulated with maximal-effect DAMGO; inhibition, % at 10 µM;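 active = drop in membrane potential signal beyond 5 SD of the control wells in both duplicate plates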;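 note: TRPC4 counter screen for TRPC6 hits run under conditions tuned for TRPC6 not TRPC4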
TRPC6 block conf – confirmation of mouse TRPC6 inhibitors. shares compounds with TRPC6 inh. HEK293-TRPC6, membrane potential dye, ACh-evoked depolarization. inhibition, % at 10 µM. 3,300 tested, 43% active. AID 488960;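 active = fluorescence ratio falls more than 5 SD below the full-stimulation control mean, in both duplicate runs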;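 note: integrated fluorescence ratio of peak minus minimum over baseline after agonist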
TRPC6 act conf – confirmation of mouse TRPC6 activators | HEK293-TRPC6 membrane potential dye fluorescence, FDSS | 2,800 tested, 11% active | shares compounds with TRPC6 inh | activation, % at 10 µM;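 active = ratio signal rise beyond 5 SD above unstimulated control wells' mean, seen in both duplicate runs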
Numbers stand for hits; i = inactive; nt = not tested or not shown. Shown are actives, neighbours in structure and some others; about 2.3% of the full set was active somewhere.

SMILES	TRPC4 PAM	TRPC6 inh	TRPC4 agonist	TRPC4 inh	TRPC6 act	HEK293 MPD ctr-2	HEK293 MPD ctr 2-2	TRPC4 ctr mod	TRPC4 ctr inh 2	TRPC6 block conf	TRPC6 act conf	others
CCCCCCn1c2c(c(=N)c3c1CCC3)CCC2	i	-8.5	i	i	i	nt	nt	nt	nt	78%	i	TRPC4 spec 2=69%;TRPC4 spec=-25%;HEK293 MPD ctr 2-1=-12%;HEK293 MPD ctr-1=-452%
Cc1cc(CNC(=O)C2(C(F)(F)F)C/C(=C\Cc3ccccc3)CCCO2)nn1C (stereo not drawn)	i	i	i	i	i	nt	nt	nt	nt	nt	nt
O=C(O)c1cc(Br)ccc1NS(=O)(=O)c1cccc2nsnc12	i	i	i	i	13	i	i	16%	i	i	34%
CCOC(=O)C1CCN(CC(O)COc2ccc(C(C)(C)CC)cc2)CC1 (stereo not drawn)	i	i	i	i	i	nt	nt	nt	nt	nt	nt
CCc1nnc(NC(=O)CSc2nnc(-c3ccccc3OC)n2-c2ccccc2)s1	i	i	i	i	12	182.5%	i	40.5%	i	i	54.5%
Brc1cccc(-c2cnc3n2CCCCC3)c1	i	-5.4	i	i	i	136%	i	24%	48%	54%	nt
Cc1nc2c(C)cccc2c2c1CCS2	i	i	i	i	i	nt	nt	nt	nt	nt	nt
CCC(CC)COC(=O)C(C#N)c1nc2ccccc2nc1N1CCN(CC)CC1 (stereo not drawn)	i	-9.8	i	i	i	nt	nt	nt	nt	63%	i	TRPC4 spec 2=50%;TRPC4 spec=i;HEK293 MPD ctr 2-1=i;HEK293 MPD ctr-1=i
O=C(CCC(=O)OCC(=O)c1ccc(C(F)(F)F)cc1)OCC(=O)c1ccc(C(F)(F)F)cc1	i	i	i	i	i	nt	nt	nt	nt	nt	nt
O=C(Nc1ccccc1)Nc1cnccn1	i	i	i	i	i	nt	nt	nt	nt	nt	nt
NC(=O)CSc1nnc(-c2cccc(S(=O)(=O)N3CCOCC3)c2)n1C1CCCCCC1	i	i	i	i	i	nt	nt	nt	nt	nt	nt
Oc1ccc(-c2[nH]ncc2-c2ccc(Br)cc2)c(O)c1	i	-5.3	i	i	i	-72%	i	-16%	68%	50%	i
COc1ccc(-n2c(-c3ccc(Br)cc3)c[n+]3c2CCc2ccccc2-3)cc1	i	-5.3	i	i	i	-150%	i	18%	62%	i	i
CCCCN(C)C1=Nc2cccc3cccc1c23	i	-7.5	i	i	i	-194%	i	-42%	69%	56%	i
CCCCNCCCOc1cccc(Cl)c1	i	i	i	i	i	nt	nt	nt	nt	nt	nt
